pPAFAH FP inh: pPAFAH enzyme inhibitors, primary screen, biochemical, fluorescence polarization, human. Platelet-activating factor acetylhydrolase (Homo sapiens), Q13093. recombinant pPAFAH, FP-rhodamine probe fluorescence polarization. inhibition, % at 3.39 µM. actives 1.5% (n = 330,000). AID 463082, 2010;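 active means inhibition above the mean inhibition across the screen plus 3 SD, cut at about 25% in these data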;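 further: inhibitors block binding of the rhodamine activity-based probe so polarization drops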
PAFAH1B3 inh: PAFAH1B3 enzyme inhibitors, primary screen, biochemical, fluorescence polarization, human | Platelet-activating factor acetylhydrolase IB subunit alpha1 (Homo sapiens), Q15102 | recombinant PAFAH1B3, FP-rhodamine probe | inhibition, % at 3.39 µM | actives 0.28% (n = 340,000);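 active means inhibition above the screen-wide average of all tested compounds plus 3 SD, cut at about 25% in these data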
Target sequence (Q15102 whole entry, looked up): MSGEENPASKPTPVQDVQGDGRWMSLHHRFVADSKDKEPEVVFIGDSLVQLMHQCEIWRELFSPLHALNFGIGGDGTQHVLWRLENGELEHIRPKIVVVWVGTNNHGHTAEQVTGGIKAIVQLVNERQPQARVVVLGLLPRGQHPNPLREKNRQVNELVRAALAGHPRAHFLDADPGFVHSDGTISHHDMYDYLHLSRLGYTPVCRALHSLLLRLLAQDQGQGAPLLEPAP
ASAP1 inh: inhibitors of human ASAP1 ArfGAP activity, primary screen, biochemical, fluorescence polarization. Arf-GAP with SH3 domain, ANK repeat and PH domain-containing protein 1 (Homo sapiens), …. ASAP1-stimulated ARF1 GTP hydrolysis, GDP FP detection. inhibition, % at 16.5 µM. actives 0.19% (n = 360,000); in the data active means inhibition above about 25%
ARFGAP1 inhibitor: inhibitors of rat ARFGAP1 GAP activity, primary screen, biochemical, fluorescence polarization, GDP tracer | ADP-ribosylation factor GTPase-activating protein 1 (Rattus norvegicus), Q62848 | Arfgap1-stimulated ARF1 GTP hydrolysis, GDP FP detection | inhibition, % at 16.5 µM | actives 0.26% (n = 360,000) | AID 651572, 2012;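 active means inhibition above a per-plate limit, mean inhibition of low control wells plus 3 SD, cut at about 25% in these data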
Target sequence (Q62848 1-136 limits assumed): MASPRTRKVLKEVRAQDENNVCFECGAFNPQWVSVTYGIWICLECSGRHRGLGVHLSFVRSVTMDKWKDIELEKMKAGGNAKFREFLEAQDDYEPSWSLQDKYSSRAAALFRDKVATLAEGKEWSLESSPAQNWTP
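System: truncated rat Arfgap1 GAP domain / Benchmarks: high control wells lacking Arfgap1, low control full reaction with DMSO / Times: compound-enzyme preincubation 20 min, reaction 120 min, detection 60 min, 25 °C / Repeats: one replicate per compound / Also added: human ARF1(Δ1-17)-GTP substrate / Measured by: Tracer-displacement fluorescence polarization with EDTA stop, 620/688 nm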
PAFAH1B2 FP inh: PAFAH1B2 enzyme inhibitors, primary screen, biochemical, fluorescence polarization, human | Platelet-activating factor acetylhydrolase IB subunit alpha2 (Homo sapiens), P68402 | recombinant PAFAH1B2, FP-rhodamine activity probe | inhibition, % at 3.39 µM | actives 1.2% (n = 340,000) | AID 492953, 2010;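 active means inhibition above the mean of all tested compounds plus 3 SD, cut at about 24% in these data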
PAFAH2 FP inh: PAFAH2 enzyme inhibitors, primary screen, biochemical, fluorescence polarization, human. Platelet-activating factor acetylhydrolase 2, cytoplasmic (Homo sapiens), Q99487. recombinant PAFAH2, FP-rhodamine activity probe. inhibition, % at 3.39 µM. actives 0.99% (n = 340,000). AID 492956, 2010;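 active means inhibition above the mean over all tested compounds plus 3 SD, cut at about 30% in these data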;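 further: inhibitors block probe labeling of enzyme so polarization drops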
Of the large screens only hits and unclear results are named; the others gave an inactive call. A selection: hits, their analogues and other compounds. The true share with any hit is near 2.7%.

Cc1ccc2sc(N(CCCN(C)C)C(=O)c3ccc(Br)s3)nc2c1C	none
Cc1ccc(-n2c(Cc3cccs3)nnc2SCC(=O)Nc2ccc(S(N)(=O)=O)cc2)cc1	pPAFAH FP inh 25.5
Cc1ccc(S(=O)(=O)Nc2cc(C(=O)O)ccc2N2CCCCC2)cc1	none
O=C(CCc1nc2ccccc2c(=O)[nH]1)Nc1nnc(SCc2ccc(F)cc2)s1	none
CCCOc1cc(NCc2ccccc2)c2ncn(C(C)C)c2c1	pPAFAH FP inh 24.9
COc1ccc(OC)c(S(=O)(=O)CC(=O)c2cc3ccccc3oc2=O)c1	none (no result: pPAFAH FP inh, PAFAH1B3 inh, PAFAH1B2 FP inh, PAFAH2 FP inh)
CC(C)CNC(=O)c1cc(=O)[nH]c2ccc(S(=O)(=O)Nc3ccc(F)cc3)cc12	pPAFAH FP inh 27.5
O=C(O)c1cccc(S(=O)(=O)Nc2ccc(O)c(Sc3nc4ccccc4s3)c2)c1	none
O=C(O)CCc1ccc(-c2cccs2)n1CCc1ccccc1	pPAFAH FP inh 33.6
COc1ccc(Cn2nnnc2C(c2cc3cccc(C)c3[nH]c2=O)N2CCN(C)CC2)cc1 (stereo not given)	PAFAH1B2 FP inh 29
Cc1ccc(CN2CCSc3ccc(C(=O)NCC4CCCO4)cc32)cc1 (stereo not given)	pPAFAH FP inh 33.4 (no result: ASAP1 inh, ARFGAP1 inhibitor)
CN[C@H]1C[C@H]2c3[nH]c4c(-c5ccccc5)cccc4c3CCN2C[C@H]1[C@H](C)O	none (no result: pPAFAH FP inh, PAFAH1B3 inh, PAFAH1B2 FP inh, PAFAH2 FP inh)
Oc1c(Br)cc(Br)cc1C=Nc1cccc2ncccc12	pPAFAH FP inh 28
S=c1[nH]nc(CSCc2ccccc2Cl)n1-c1ccccc1	pPAFAH FP inh 27.0
Oc1ccc(NCc2ccccc2OCc2ccccc2)cc1	pPAFAH FP inh 26.5
COC(=O)CCCC1=CC2=CC(=O)C(C)(OC(=O)CCc3ccccc3)C(=O)C2=CO1 (stereo not given)	none (no result: ASAP1 inh, ARFGAP1 inhibitor)
CN(C)C(CNC(=O)c1ccc(S(=O)(=O)Nc2ccccc2)cc1)c1ccco1 (stereo not given)	pPAFAH FP inh 29.3
Cc1ccc(-n2nc3c(=O)n(CC(=O)NCc4ccccn4)nc(C)c3c2C)cc1	none
CCC(=O)OCC(=O)Nc1ccc2c(c1)OCO2	none
O=C1c2cc(O)cc(O)c2C(=O)c2c1cc(O)c([C@@H](CO)CCO)c2O	pPAFAH FP inh 31
COc1ccc2c(c1)c1ccc3c(c1n2C)C(=O)C=CC3=O	PAFAH1B3 inh 31, PAFAH1B2 FP inh 45, PAFAH2 FP inh 36 (no result: pPAFAH FP inh)
Nc1nc(N)c2cc(S(=O)(=O)c3ccc4ccccc4c3)ccc2n1	none (no result: pPAFAH FP inh, PAFAH1B3 inh, PAFAH1B2 FP inh, PAFAH2 FP inh)
COc1cc(O)cc2cc3c(c(O)c12)C(=O)CC(C)(O)O3 (stereo not given)	pPAFAH FP inh 25
CC(=O)Nc1ccc(S(=O)(=O)NCC2CC3CCC2C3)cc1 (stereo not given)	none (no result: pPAFAH FP inh)
CN(C)c1ccc(N2C(=O)CC(Nc3ccc(N4CCOCC4)cc3)C2=O)cc1 (stereo not given)	none
O=[N+]([O-])c1ccc(/C=N/Nc2ccnc3cc(Cl)ccc23)o1	pPAFAH FP inh 28.1
CCC(C)C(NC(=O)OCc1ccccc1)C(=O)OCN1C(=O)c2ccccc2C1=O (stereo not given)	pPAFAH FP inh 33
CCN(CCO)c1nc(N2CCCCC2)c2cnn(C)c2n1	none
CCOC(=O)c1c(-n2c(C)cc(C=O)c2C)sc2c1CCCC2	none
